We go through 9 compounds from ChEMBL document CHEMBL1123203, “Metal complexes of mitomycins” (1986).

In assay [1] the test system is P388. Briefly: (§1) Activity against P-388 murine leukemia cells expressed as average weight change at a dose of 25.6 mg/kg per inj. It is filed as functional, Mus musculus.
The test system of assay [2] is P388. Briefly: Activity against P-388 murine leukemia cells expressed as median survival time (MST treated/MST control) at a dose of 12.8 mg/kg per inj. It is filed as functional, Mus musculus. An outline of the steps: (§2)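 P-388 leukemia in vivo: 10^6 ascites cells implanted ip into female CDF1 mice. Six mice per mitosane dose, 10 saline-injected controls, and a concurrent mitomycin C group of six mice per dose. Median survival time recorded; %T/C = MST treated/MST control × 100. 30-day survivors counted. Minimum effective dose set at %T/C 125.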

For assay [3], the system named is P388. Briefly: (§3) Activity against P-388 murine leukemia cells expressed as average weight change at a dose of 12.8 mg/kg per inj. It is filed as functional, Mus musculus.
The subject of assay [4] is P388. The assay is described as follows: Activity against P-388 murine leukemia cells expressed as median survival time (MST treated/MST control) at a dose of 25.6 mg/kg per inj. It is filed as functional, Mus musculus. An outline of the steps:
as §2

For assay [5], the system named is P388. Briefly: Activity against P-388 murine leukemia cells expressed as median survival time (MST treated/MST control) at a dose of 4.8 mg/kg per inj. It is filed as functional, Mus musculus. An outline of the steps:
as §2

The subject of assay [6] is P388. Briefly: Activity against P-388 murine leukemia cells expressed as median survival time (MST treated/MST control) at a dose of 6.4 mg/kg per inj. The format is functional, Mus musculus. An outline of the steps: as §2
Assay [7] has as its system P388. Briefly: (§4) Activity against P-388 murine leukemia cells expressed as average weight change at a dose of 6.4 mg/kg per inj. It is filed as functional, Mus musculus.
Assay [8] deals with P388. The assay is described as follows: (§5) Activity against P-388 murine leukemia cells expressed as average weight change at a dose of 3.2 mg/kg per inj. The format is functional, Mus musculus.
In assay [9] the test system is P388. Briefly: Activity against P-388 murine leukemia cells expressed as average weight change at a dose of 0.4 mg/kg per inj. The format is functional, Mus musculus.
Assay [10] has as its system P388. The assay is described as follows: Activity against P-388 murine leukemia cells expressed as average weight change at a dose of 0.2 mg/kg per inj. The format is functional, Mus musculus.
In assay [11] the test system is P388. The assay is described as follows: Activity against P-388 murine leukemia cells expressed as average weight change at a dose of 0.8 mg/kg per inj. The format is functional, Mus musculus.
The test system of assay [12] is P388. Briefly: Activity against P-388 murine leukemia cells at a dose of 3.2 mg/kg per inj. The format is functional, Mus musculus. An outline of the steps: as §2
Assay [13] deals with P388. The assay is described as follows: Activity against P-388 murine leukemia cells expressed as median survival time (MST treated/MST control) at a dose of 0.4 mg/kg per inj. The format is functional, Mus musculus. An outline of the steps:
as §2

Assay [14] relates to P388. Briefly: Activity against P-388 murine leukemia cells expressed as median survival time (MST treated/MST control) at a dose of 0.8 mg/kg per inj. It is filed as functional, Mus musculus. The method in brief:
as §2

Assay [15] relates to P388. The assay is described as follows: Activity against P-388 murine leukemia cells expressed as median survival time (MST treated/MST control) at a dose of 0.2 mg/kg per inj. The format is functional, Mus musculus. An outline of the steps: as §2
Assay [16] has as its system P388. The assay is described as follows: Activity against P-388 murine leukemia cells expressed as median survival time (MST treated/MST control) at a dose of 1.6 mg/kg per inj. It is filed as functional, Mus musculus. The method in brief:
as §2

The test system of assay [17] is P388. The assay is described as follows: Activity against P-388 murine leukemia cells expressed as average weight change at a dose of 1.6 mg/kg per inj. The format is functional, Mus musculus.
Assay [18] relates to P388. The assay is described as follows: Activity against P-388 murine leukemia cells expressed as median survival time (MST treated/MST control) at a dose of 3.2 mg/kg per inj. The format is functional, Mus musculus. An outline of the steps: as §2
For assay [19], the system named is P388. The assay is described as §1. It is filed as functional, organism-based. The note with it: Mus musculus. An outline of the steps: (§6)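 P-388 leukemia in vivo: 10^6 ascites cells implanted ip in female CDF1 mice. Six mice per dose level; 10 saline-injected controls. A parallel group of six mice per dose received mitomycin C in the same experiment as a reference. Tested at Bristol-Myers.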

The test system of assay [20] is P388. Described as §3. It is filed as functional, organism-based. As to conditions: Mus musculus. An outline of the steps: as §6
Assay [21] has as its system P388. The assay is described as follows: Activity against P-388 murine leukemia cells at a dose of 4.8 mg/kg per inj. It is filed as functional, Mus musculus. The method in brief:
as §2

The subject of assay [22] is P388. The description is as §4. It is filed as functional, organism-based. The note with it: Mus musculus. An outline of the steps:
as §6

Assay [23] has as its system P388. The description is as §5. As to conditions: Mus musculus. It is filed as functional, organism-based. The method in brief:
as §6

The test system of assay [24] is P388. Briefly: Activity against P-388 murine leukemia celLS at a dose of 3.2 mg/kg per inj. The format is functional, Mus musculus. The method in brief:
as §2

A word on the T/C: it is the result in the treated group divided by that in the control group, in per cent.

On to `CO[C@@]12[C@H](COC(N)=O)C3=C(C(=O)C(C)=C(NCCN4CCNCC4)C3=O)N1C[C@@H]1N[C@@H]12.Cl.Cl.[Zn+2]`, for which the Activity in the assay with P388 [1] was -0.6 g; with P388 [3] it was 1.2 g. The MST is given as 90 with P388 [2] and 100 in the assay with P388 [4]. In the assay with P388 [5], this compound displayed a T/C of 213%.

For `CO[C@@]12C(COC(N)=O)C3=C(C(=O)C(C)=C(NCCN4CCNCC4)C3=O)N1CC1NC12` (stereo not given in full), the figures for the Activity in the assay with P388 [1], in the assay on P388 [3] and in the assay on P388 [7] were -0.6 g, 1.2 g and 2.1 g, respectively. In addition, the MST with P388 [2] worked out at 125; with P388 [6] it was 113; in the assay on P388 [4], 138. In the assay with P388 [5], this compound had a T/C of 213%.

On to “Platinium II Complex N7-[2-(2-Pyridyl)ethyl]mitomycin C”, for which the Activity is -0.2 g in the assay on P388 [1] (Mus musculus) and 0.5 g in the assay with P388 [3] (Mus musculus). Moreover, the MST was determined as 110 in the assay with P388 [2] (Mus musculus) and 125 in the assay on P388 [4] (Mus musculus). Further, the T/C in the assay with P388 [5] (Mus musculus) is 230%.

`CO[C@@]12C(COC(N)=O)C3=C(C(=O)C(C)=C(NCCc4ccccn4)C3=O)N1CC1NC12` (stereo not given in full): the Activity with P388 [8] is listed as -0.9 g; in the assay on P388 [9], -0.6 g; with P388 [10], -0.5 g; with P388 [1], -2.7 g; in the assay with P388 [11] it was -0.3 g; with P388 [3] it was -1.8 g. The Activity in the assay on P388 [17] is -0.4 g; in the assay with P388 [7], -1.1 g. Also, the MST came out at 256 in the assay on P388 [2]; 125 in the assay on P388 [13]; 138 in the assay on P388 [14]; 125 in the assay with P388 [15]; 213 in the assay on P388 [6]; 163 with P388 [16]. For the same compound, the MST was above 375 in the assay with P388 [4] and 163 in the assay on P388 [18]. The compound further yielded a T/C with P388 [12] of 319%.

With “3-[6-(1,1-copperdichloro-1H,2H,3H,4H-pyrido[1,2-c]pyrimidin-9-ium-2-yl)-8a-methoxy-5-methyl-4,7-dioxo-(8aR)-1,1a,2,4,7,8,8a,8b-octahydroazireno[3',2':3,4]pyrrolo[1,2-a]indol-8-yl]methyloxocarboxamide”, the MST in the assay with P388 [2] (Mus musculus) worked out at 122; in the assay with P388 [4] (Mus musculus), 128. Besides, the av wt change with P388 [19] is -1.4 g; in the assay on P388 [20], 0.2 g.

Regarding `COC1c2c(COC(=N)[O-])c3c(n2CC1N)C(=O)C(C)=C(N)C3=O.Cl.[Zn+]` (stereo not given), the Activity is given as 2 g with P388 [8]; -0.7 g in the assay with P388 [1]; 0.4 g in the assay on P388 [3]; 0.5 g in the assay on P388 [17]; 0.7 g in the assay on P388 [7]. The MST in the assay with P388 [2] worked out at 144; in the assay on P388 [6], 133; with P388 [16] it was 122; in the assay on P388 [4] it was 178; with P388 [18], 139. This compound came in with a T/C in the assay with P388 [12] of 194%.

Turning to `COC1c2c(COC(N)=O)c3c(n2CC1N)C(=O)C(C)=C(N)C3=O.Cl` (stereo not given), the results for the Activity in the assay with P388 [1], with P388 [3] and with P388 [7] were 0.6 g, 0.4 g and 1.9 g, respectively. Besides, the MST was 115 in the assay on P388 [2], 110 in the assay with P388 [6] and 130 in the assay with P388 [4]. Besides, the T/C in the assay on P388 [21] was above 165%.

In the case of “2-amino-9-(2-carbamoyloxomethyl)-1-methoxy-6-methyl-5,8-dioxo-2,3,5,8-tetrahydro-1H-pyrrolo[1,2-a]indol-7-yl(dichlorocopper)ammonium; Copper chloride”, the Activity with P388 [22] is 0.8 g; in the assay on P388 [23] it was 0.9 g; with P388 [19], -3.1 g; in the assay on P388 [20], 0.3 g. The MST in the assay on P388 [2] (Mus musculus), in the assay with P388 [6] (Mus musculus) and with P388 [18] (Mus musculus) was 100 throughout. Besides, the T/C with P388 [12] (Mus musculus) stood at 100%.

For the compound `CO[C@@]12[C@H](COC(N)=O)C3=C(C(=O)C(C)=C(NCCc4ccccn4)C3=O)N1C[C@@H]1N[C@@H]12.Cl.Cl.[Zn+2]`, the Activity in the assay on P388 [8] is listed as 0.1 g; in the assay with P388 [1] it was -1.3 g; with P388 [3], -0.4 g; in the assay on P388 [17], 0.8 g; with P388 [7] it was -0.6 g. In addition, the MST in the assay on P388 [2] turned out to be 156; in the assay on P388 [6], 139; with P388 [16] it was 122; in the assay with P388 [4] it was 161; in the assay on P388 [18] it was 133. Moreover, the T/C in the assay on P388 [24] came out at 194%.
